Measured values from article PMC6605684 (The Journal of General Physiology, 2019).

Columns and labels:
N1138L/G551D-CFTR = N1138L/G551D-CFTR (Homo sapiens, UniProt P13569, G551D/N1138L); assay: Inside-out patch-clamp of CFTR currents in transfected CHO cells; assay type: cell-based
Method in brief: (§1)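 CFTR construct and GFP plasmid cotransfected into CHO cells, held at 27°C for 2–6 d. Inside-out patches at room temperature, −30 mV, NMDG-Cl solutions at pH 7.4. Channels preactivated with 25 IU PKA plus 2 mM MgATP, then test compound (max 40 µM) applied in 2 mM ATP. ATP-subtracted steady-state currents normalized to the 3 µM response in the same patch. Hill fit with base 0 and maximum 1; EC50 ± SD of fit; 3–7 patches per point.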

G551D-CFTR = G551D-CFTR (Homo sapiens, UniProt P13569, G551D); conditions: ref Yeh et al., 2017, cited from earlier work
Sequence of G551D-CFTR (P13569 whole entry G551D): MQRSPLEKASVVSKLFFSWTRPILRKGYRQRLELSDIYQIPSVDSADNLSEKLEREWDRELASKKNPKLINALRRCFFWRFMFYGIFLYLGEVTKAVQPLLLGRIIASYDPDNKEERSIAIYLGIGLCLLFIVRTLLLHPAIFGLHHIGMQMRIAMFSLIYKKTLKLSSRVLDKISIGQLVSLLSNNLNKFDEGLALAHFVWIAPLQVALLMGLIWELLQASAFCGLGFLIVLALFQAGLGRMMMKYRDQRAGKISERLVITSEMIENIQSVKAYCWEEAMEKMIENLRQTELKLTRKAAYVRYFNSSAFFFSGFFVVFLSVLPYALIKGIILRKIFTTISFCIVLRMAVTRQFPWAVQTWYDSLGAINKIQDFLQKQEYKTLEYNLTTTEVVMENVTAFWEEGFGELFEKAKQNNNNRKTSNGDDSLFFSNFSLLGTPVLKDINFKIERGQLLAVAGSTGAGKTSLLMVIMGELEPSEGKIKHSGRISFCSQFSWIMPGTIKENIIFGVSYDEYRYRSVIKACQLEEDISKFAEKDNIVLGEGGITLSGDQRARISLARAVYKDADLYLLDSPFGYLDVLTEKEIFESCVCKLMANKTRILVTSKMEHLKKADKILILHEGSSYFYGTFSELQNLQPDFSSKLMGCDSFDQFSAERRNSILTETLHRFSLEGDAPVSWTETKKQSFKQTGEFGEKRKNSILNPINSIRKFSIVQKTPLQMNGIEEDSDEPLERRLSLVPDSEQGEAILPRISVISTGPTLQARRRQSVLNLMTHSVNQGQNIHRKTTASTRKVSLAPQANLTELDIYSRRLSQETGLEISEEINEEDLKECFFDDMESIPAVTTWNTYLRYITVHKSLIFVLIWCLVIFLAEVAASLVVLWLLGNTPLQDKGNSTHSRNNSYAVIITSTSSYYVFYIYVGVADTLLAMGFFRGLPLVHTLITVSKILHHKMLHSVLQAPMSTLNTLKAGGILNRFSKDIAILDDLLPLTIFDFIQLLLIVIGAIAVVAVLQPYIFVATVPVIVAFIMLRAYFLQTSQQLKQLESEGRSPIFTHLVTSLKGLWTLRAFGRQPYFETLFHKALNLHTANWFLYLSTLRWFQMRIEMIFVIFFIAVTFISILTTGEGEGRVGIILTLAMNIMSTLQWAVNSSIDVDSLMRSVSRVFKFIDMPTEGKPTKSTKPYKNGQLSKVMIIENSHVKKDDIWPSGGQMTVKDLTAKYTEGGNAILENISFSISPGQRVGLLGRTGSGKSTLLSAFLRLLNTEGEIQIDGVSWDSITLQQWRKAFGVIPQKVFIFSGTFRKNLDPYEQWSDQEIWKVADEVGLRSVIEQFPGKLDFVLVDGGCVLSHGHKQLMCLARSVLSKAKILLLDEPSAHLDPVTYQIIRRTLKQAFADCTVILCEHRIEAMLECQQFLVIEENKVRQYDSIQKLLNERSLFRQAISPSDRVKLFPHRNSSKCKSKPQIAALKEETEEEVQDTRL

[1] = target: R347D-CFTR (ΔR-CFTR background) (Homo sapiens, UniProt P13569, R347D); assay: Inside-out patch-clamp of CFTR currents in transfected CHO cells; assay type: cell-based; conditions: pH 7.4
Sequence of R347D-CFTR (ΔR-CFTR background) (P13569 1-633 R347D limits assumed): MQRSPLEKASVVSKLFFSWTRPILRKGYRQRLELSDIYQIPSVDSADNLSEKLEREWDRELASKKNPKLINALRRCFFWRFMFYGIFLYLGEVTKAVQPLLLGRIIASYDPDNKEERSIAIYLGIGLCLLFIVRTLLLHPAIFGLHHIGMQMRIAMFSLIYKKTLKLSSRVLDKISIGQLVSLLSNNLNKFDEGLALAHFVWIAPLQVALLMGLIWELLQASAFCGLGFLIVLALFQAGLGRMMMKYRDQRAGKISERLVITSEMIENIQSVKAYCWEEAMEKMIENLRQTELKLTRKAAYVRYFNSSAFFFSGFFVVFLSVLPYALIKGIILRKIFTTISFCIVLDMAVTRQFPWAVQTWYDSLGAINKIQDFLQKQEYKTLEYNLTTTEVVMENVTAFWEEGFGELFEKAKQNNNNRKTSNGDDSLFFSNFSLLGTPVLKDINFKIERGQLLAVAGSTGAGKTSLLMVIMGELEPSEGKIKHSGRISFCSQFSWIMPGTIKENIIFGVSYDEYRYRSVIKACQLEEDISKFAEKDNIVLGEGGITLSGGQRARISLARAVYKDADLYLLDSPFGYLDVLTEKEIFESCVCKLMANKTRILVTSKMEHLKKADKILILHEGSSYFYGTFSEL
Sequence of R347D-CFTR (ΔR-CFTR background) (P13569 837-1480 limits assumed): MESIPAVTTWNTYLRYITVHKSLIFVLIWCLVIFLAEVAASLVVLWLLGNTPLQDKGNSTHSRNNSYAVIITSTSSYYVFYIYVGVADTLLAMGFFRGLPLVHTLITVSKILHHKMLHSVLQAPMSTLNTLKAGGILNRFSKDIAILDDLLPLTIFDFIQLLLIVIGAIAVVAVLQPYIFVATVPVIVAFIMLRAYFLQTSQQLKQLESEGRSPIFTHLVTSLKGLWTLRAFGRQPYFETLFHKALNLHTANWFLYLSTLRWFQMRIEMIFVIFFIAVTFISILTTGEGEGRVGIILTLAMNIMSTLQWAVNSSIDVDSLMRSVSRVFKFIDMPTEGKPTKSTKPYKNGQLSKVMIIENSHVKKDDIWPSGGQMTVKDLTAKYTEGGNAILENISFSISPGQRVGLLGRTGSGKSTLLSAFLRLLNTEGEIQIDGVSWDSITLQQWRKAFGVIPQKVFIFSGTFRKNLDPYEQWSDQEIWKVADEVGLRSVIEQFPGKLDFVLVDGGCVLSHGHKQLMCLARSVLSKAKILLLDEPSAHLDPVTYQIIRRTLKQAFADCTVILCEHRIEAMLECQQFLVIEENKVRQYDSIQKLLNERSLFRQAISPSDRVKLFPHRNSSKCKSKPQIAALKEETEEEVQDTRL
Method in brief: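 Channels in ATP exposed to test compound at pH 7.4; percent change of mean current scored. Perfusate then switched to pH 5.5, with or without prior compound exposure at pH 7.4. Fold increase taken as peak current at pH 5.5 divided by mean current at pH 7.4.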

T360A-CFTR = T360A-CFTR (Homo sapiens, UniProt P13569, T360A); assay: Inside-out patch-clamp of CFTR currents in transfected CHO cells; assay type: cell-based
Sequence of T360A-CFTR (P13569 whole entry T360A): as the sequence (P13569 whole entry G551D) above, with T360A, D551G counted along it
Method in brief: as §1

Y304F-CFTR = Y304F-CFTR (Homo sapiens, UniProt P13569, Y304F); assay: as above; assay type: cell-based
Sequence of Y304F-CFTR (P13569 whole entry Y304F): as the sequence (P13569 whole entry G551D) above, with Y304F, D551G counted along it
Method in brief: as §1

N1138Y/G551D-CFTR = N1138Y/G551D-CFTR (Homo sapiens, UniProt P13569, G551D/N1138Y); assay: as above; assay type: cell-based
Sequence of N1138Y/G551D-CFTR (P13569 whole entry G551D/N1138Y): as the sequence (P13569 whole entry G551D) above, with N1138Y counted along it
Method in brief: as §1

D993A-CFTR = D993A-CFTR (Homo sapiens, UniProt P13569, D993A); assay: as above; assay type: cell-based
Sequence of D993A-CFTR (P13569 whole entry D993A): as the sequence (P13569 whole entry G551D) above, with D551G, D993A counted along it
Method in brief: as §1

S1141R/G551D-CFTR = S1141R/G551D-CFTR (Homo sapiens, UniProt P13569, G551D/S1141R); assay: as above; assay type: cell-based
Sequence of S1141R/G551D-CFTR (P13569 whole entry G551D/S1141R): as the sequence (P13569 whole entry G551D) above, with S1141R counted along it
Method in brief: as §1

S1141K/G551D-CFTR = S1141K/G551D-CFTR (Homo sapiens, UniProt P13569, G551D/S1141K); assay: as above; assay type: cell-based
Sequence of S1141K/G551D-CFTR (P13569 whole entry G551D/S1141K): as the sequence (P13569 whole entry G551D) above, with S1141K counted along it
Method in brief: as §1

D924A-CFTR = D924A-CFTR (Homo sapiens, UniProt P13569, D924A); assay: Inside-out patch-clamp of CFTR currents in transfected CHO cells; assay type: cell-based
Sequence of D924A-CFTR (P13569 whole entry D924A): as the sequence (P13569 whole entry G551D) above, with D551G, D924A counted along it
Method in brief: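 No macroscopic currents were obtained, so single-channel recordings were used: less plasmid, recorded within 2 d, 4–5 MΩ pipettes, patch held at −50 mV. Channels activated with PKA plus ATP, then PKA removed in 2 mM ATP. Activity at 3 and 20 µM test compound compared with basal activity in 2 mM ATP.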

[2] = CHO, read-out: Efficacy (% increase) of currents by GLPG1837

Sequence of N1138L/G551D-CFTR (P13569 whole entry G551D/N1138L): as the sequence (P13569 whole entry G551D) above, with N1138L counted along it

SMILES: CC1(C)Cc2c(sc(NC(=O)c3ccn[nH]3)c2C(N)=O)C(C)(C)O1 [GLPG1837, N-(3-carbamoyl-5,5,7,7-tetramethyl-5,7-dihydro-4H-thieno[2,3-c]pyran-2-yl)-lH-pyrazole-5-carboxamide]
- EC50 (N1138L/G551D-CFTR): 80 ± 20 nM
- Emax (N1138L/G551D-CFTR; [2]): 253 ± 32%
- ΔΔG (N1138L/G551D-CFTR; GLPG1837, vs G551D): 1.96 kcal/mol
- Maximal fold increase of currents by GLPG1837 relative to WT-CFTR (G551D-CFTR; greater than WT-CFTR): 20 fold
- Apparent affinity for GLPG1837 relative to WT-CFTR (G551D-CFTR; lower than on WT-CFTR): 10 fold
- Effect of GLPG1837 on currents [1]: no effect
- EC50 (T360A-CFTR): 120 ± 10 nM
- Emax (T360A-CFTR; [2]): 120 ± 38%
- ΔΔG (T360A-CFTR; GLPG1837, vs WT): 0.459 kcal/mol
- EC50 (Y304F-CFTR): 2280 ± 340 nM
- Emax (Y304F-CFTR; [2]): 82 ± 12%
- ΔΔG (Y304F-CFTR; GLPG1837, vs WT): -1.29 kcal/mol
- Relaxation time constant upon removal of GLPG1837 (Y304F-CFTR; mean, n = 5): 5.5 ± 1.3
- EC50 (N1138Y/G551D-CFTR): 400 ± 100 nM
- ΔΔG (N1138Y/G551D-CFTR; GLPG1837, vs G551D): 1.01 kcal/mol
- EC50 (D993A-CFTR): 360 ± 40 nM
- Emax (D993A-CFTR; [2]): 283 ± 47%
- ΔΔG (D993A-CFTR; GLPG1837, vs WT): -0.194 kcal/mol
- EC50 (S1141R/G551D-CFTR): 510 ± 130 nM
- ΔΔG (S1141R/G551D-CFTR; GLPG1837, vs G551D): 0.863 kcal/mol
- EC50 (S1141K/G551D-CFTR): 260 ± 20 nM
- ΔΔG (S1141K/G551D-CFTR; GLPG1837, vs G551D): 1.26 kcal/mol
- Decrease of apparent affinity for GLPG1837 vs WT-CFTR (D924A-CFTR): ≥ 10 fold
- EC50 (D924A-CFTR): > 3000 nM
- Potentiating effect of GLPG1837 (D924A-CFTR; 3 µM GLPG1837, microscopic recording): barely discerned any potentiating effects
- ΔΔG (D924A-CFTR; GLPG1837, −RTln(EC50 mutant/EC50 WT)): <-1.45 kcal/mol
